# Screens from PubChem.
# GASC1 inh: inhibitors of GASC-1 (KDM4C) histone demethylase, primary screen, biochemical, single concentration HTS. Lysine-specific demethylase 4C (Homo sapiens), Q9H3R0. GST-KDM4C 2-372, H3K9me3 peptide, LANCE TR-FRET. inhibition, % at 12.5 µM. 0.15% of 96,000 active. AID 720574, 2013;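 active means mean replicate inhibition above about 25%, with at least 55% of replicates also reaching it, limit read from the data, passing the limit was not always enough; inconclusive means only one of those two conditions met; inactive means neither condition met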
# Target sequence (Q9H3R0 2-372 limits assumed): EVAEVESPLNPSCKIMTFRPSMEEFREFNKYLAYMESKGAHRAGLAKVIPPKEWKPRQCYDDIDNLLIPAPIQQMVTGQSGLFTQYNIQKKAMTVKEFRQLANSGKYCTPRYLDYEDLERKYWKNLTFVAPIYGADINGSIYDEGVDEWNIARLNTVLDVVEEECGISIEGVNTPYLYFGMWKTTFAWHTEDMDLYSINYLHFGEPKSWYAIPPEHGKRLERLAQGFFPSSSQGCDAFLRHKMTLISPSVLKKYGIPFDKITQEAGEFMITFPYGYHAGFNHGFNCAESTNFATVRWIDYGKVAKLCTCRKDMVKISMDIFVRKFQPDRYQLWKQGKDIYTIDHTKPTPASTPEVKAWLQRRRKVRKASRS
#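 Compound: one test concentration per compound; Material: GST-GASC-1 enzyme fragment 2-372; Amount: GASC-1 enzyme at 10 nM final in reaction; Also added: H3K9me3 peptide substrate, Fe(II), 2-oxoglutarate; Technique: LANCE TR-FRET; Times: 30 min demethylation and 1 h detection at room temperature.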
# T cruzi growth-1: T. cruzi intracellular proliferation inhibitors, primary screen, cell-based, beta-gal Tulahuen parasites, NIH3T3 host, luminescence; T. cruzi beta-gal in NIH3T3, GalScreen luminescence, 90 h; inhibition, % at 8.34 µM; 5.9% of 77,000 active;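 active means mean inhibition above about 93%, with at least 55% of replicates each passing it, limit read from the data, passing the limit was not always enough; inconclusive means only one of those two conditions holds; inactive means neither condition holds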
# IDH1 R132H inh: inhibitors of IDH1 R132H reductase, primary screen, biochemical, plate reader, single point; Isocitrate dehydrogenase [NADP] cytoplasmic (Homo sapiens), O75874; diaphorase/resazurin fluorescence, 60 min; inhibition, % at 10 µM; 0.18% of 70,000 active; AID 624101, 2012; in the data active means inhibition above about 34%; inconclusive means no clear call, values can overlap the other calls; inactive means below about 11%
# T cruzi growth-2: T. cruzi intracellular proliferation inhibitors, confirmation, cell-based, NIH3T3 host, beta-gal parasite, luminescence, cherry-pick. shares compounds with T cruzi growth-1. T. cruzi beta-gal in NIH3T3, GalScreen luminescence, 90 h. inhibition, % at 8.35 µM. 72% of 5,600 active. AID 651739, 2012;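 active means mean replicate inhibition above about 95% and at least 55% of replicates individually reaching it, limit read from the data; inconclusive means only one of the two criteria is met; inactive means neither criterion is met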
# T cruzi growth-3: inhibitors of intracellular T. cruzi replication, confirmation, NIH3T3 host cells, beta-gal parasites, cherry-pick, set 2 | AID 651740, 2012 | T. cruzi beta-gal in NIH3T3, GalScreen luminescence, 90 h | 21% of 5,600 active | inhibition, % at 2.09 µM | shares compounds with T cruzi growth-1;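 active means mean inhibition above about 95%, with at least 55% of replicates also reaching it, limit read from the data; inconclusive means meets just one of the two conditions; inactive means meets neither condition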
# 3T3 cytotox: cytotoxicity in mouse NIH/3T3 fibroblasts, confirmation, cytotoxicity control for T. cruzi proliferation inhibitor project, cell-based, cherry-pick, single point. shares compounds with T cruzi growth-1. cytotoxicity (signal decrease), % at 8.35 µM. NIH/3T3 viability, CellTiter-Glo ATP luminescence, 90 h. 14% of 5,600 active. AID 651742, 2012;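 active means mean signal decrease across replicates above about 35% based on untreated-well scatter, with enough replicates individually passing, limit read from the data; inconclusive means no rule stated though some were filed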
# NIH3T3 tox 2: NIH/3T3 fibroblast cytotoxicity, confirmation, cytotoxicity control, cell-based, cherry-pick, single point, set 2 | 56% of 5,600 active | inhibition, % at 24.9 µM | AID 651744, 2012 | NIH/3T3 viability, CellTiter-Glo ATP luminescence, 90 h | shares compounds with T cruzi growth-1;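 active means mean loss of cell viability signal at or above a set limit, and enough replicates individually reaching it; inconclusive means meets only the mean limit or only the replicate share; inactive means meets neither condition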
# Hits are given with their value; i = inactive; ? = inconclusive; nt = no result given. The sample as a whole holds a higher share of hits than the screen did.
SMILES,GASC1 inh,T cruzi growth-1,IDH1 R132H inh,T cruzi growth-2,T cruzi growth-3,3T3 cytotox,NIH3T3 tox 2
C[C@@H]1CCCCO[C@H](CN(C)S(=O)(=O)c2ccc(Cl)cc2)[C@@H](C)CN([C@H](C)CO)C(=O)c2cc(NC(=O)C3CCCCC3)ccc2O1,i,i,i,nt,nt,nt,nt
CCc1csc(N2[C@@H](C#N)[C@@H](c3ccc(-c4cccc(F)c4)cc3)[C@@H]2CO)n1,i,100,nt,?,i,45,82
O=C(C[C@H]1CC[C@@H](NS(=O)(=O)c2ccccc2)[C@@H](CO)O1)NCc1ccncn1,i,123,i,101,i,i,i
CCC(=O)N1[C@H](CO)[C@@H](c2ccc(-c3cccnc3)cc2)[C@@H]1CN(C)C(C)=O,i,i,nt,nt,nt,nt,nt
COc1ccccc1-c1ccc([C@H]2[C@H](C#N)N(C(=O)C3CC3)[C@H]2CO)cc1,i,105,nt,i,i,i,?
O=C(c1cccc(F)c1)N1CC(=O)N2[C@H](CO)[C@H](c3ccc(/C=C/c4ccccc4)cc3)[C@@H]2C1,i,nt,nt,nt,nt,nt,nt
CC(C)C#Cc1ccc2c(c1)O[C@@H](CN(C)C(=O)C1CCC1)[C@@H](C)CN([C@H](C)CO)S2(=O)=O,i,i,nt,nt,nt,nt,nt
COc1ccc(S(=O)(=O)Nc2cccc3c2O[C@H](CN(C)Cc2ccc(C(=O)O)cc2)[C@@H](C)CN([C@@H](C)CO)C3=O)cc1,i,i,i,nt,nt,nt,nt
C[C@H]1CN([C@@H](C)CO)C(=O)c2ccccc2-c2ccccc2CO[C@H]1CN(C)C(=O)Nc1ccnc(N2CCOCC2)c1,i,105.5,nt,101.3,i,i,33.4
O=C(C[C@H]1CC[C@H]2[C@@H](COC[C@@H](O)CN2C(=O)Nc2ccc(Cl)c(Cl)c2)O1)NCc1ccccc1,i,i,nt,nt,nt,nt,nt
C[C@H]1CN([C@@H](C)CO)C(=O)c2cc(NC(=O)NC3CCCCC3)ccc2O[C@@H]1CN(C)Cc1ccc2c(c1)OCO2,i,i,i,nt,nt,nt,nt
O=C(CCCC(=O)Nc1ccccc1)Nc1ccccc1,nt,nt,i,nt,nt,nt,nt
COCC#Cc1ccc([C@H]2[C@H]3CN(Cc4cncnc4)CCCCN3[C@H]2CO)cc1,i,i,nt,nt,nt,nt,nt
C/C=C/c1ccc2c(c1)O[C@H](CN(C)C(=O)Nc1ccc(F)cc1)[C@@H](C)CN([C@H](C)CO)S2(=O)=O,i,i,i,nt,nt,nt,nt
COc1ccc(NC(=O)Nc2ccc3c(c2)C(=O)N([C@@H](C)CO)C[C@@H](C)[C@@H](CN(C)Cc2ccccc2)OCCCC[C@@H](C)O3)cc1,i,i,i,nt,nt,nt,nt
O=C(C1CCOCC1)N1CC[C@H]2[C@H](CO)Nc3ccc(-c4ccc(F)cc4)cc3[C@H]21,i,101,nt,104,i,i,i
C[C@H](CO)N1C[C@H](C)[C@@H](CN(C)Cc2ccc3c(c2)OCO3)Oc2ccc(NC(=O)CCCCCC(=O)Nc3ccccc3N)cc2CC1=O,i,101,i,109,i,i,i
C[C@@H]1CN([C@@H](C)CO)S(=O)(=O)c2ccc(C#Cc3ccc(F)cc3)cc2O[C@@H]1CN(C)S(C)(=O)=O,i,?,i,i,i,36,74
C[C@@H]1CN([C@@H](C)CO)C(=O)c2cc(NC(=O)Nc3ccccc3)ccc2O[C@@H](C)CCCCO[C@H]1CN(C)C(=O)Cc1ccccc1,i,i,i,nt,nt,nt,nt
CO[C@H]1CN(C)C(=O)c2cc(NC(=O)C3CC3)ccc2OC[C@H](C)N(Cc2cc(F)ccc2F)C[C@H]1C,i,i,i,nt,nt,nt,nt
C[C@H]1CN([C@@H](C)CO)S(=O)(=O)c2ccc(-c3cccc(C#N)c3)cc2O[C@H]1CN(C)C(=O)c1ccc(F)cc1,i,103,i,i,i,i,78
Cc1ccc(S(=O)(=O)Nc2cccc3c2O[C@@H](CN(C)Cc2ccc(-c4ccccc4)cc2)[C@H](C)CN([C@H](C)CO)C3=O)cc1,i,i,i,nt,nt,nt,nt
C[C@@H]1CN([C@@H](C)CO)C(=O)Cc2cc(NS(=O)(=O)c3ccc(Cl)cc3)ccc2O[C@@H]1CN(C)Cc1ccccc1,i,i,i,nt,nt,nt,nt
O=C(Nc1ccc(F)cc1)N[C@H]1CC[C@H](CCNC(=O)c2cc(Cl)cc(Cl)c2)O[C@H]1CO,i,i,i,nt,nt,nt,nt
C[C@@H]1CN([C@H](C)CO)C(=O)c2cc(/C=C/c3ccccc3)cnc2O[C@H]1CN(C)C(=O)Nc1ccccc1F,i,124,i,109,104,i,?
SMILES,GASC1 inh,T cruzi growth-1,IDH1 R132H inh,T cruzi growth-2,T cruzi growth-3,3T3 cytotox,NIH3T3 tox 2
CN(C)C(=O)C[C@H]1C[C@H]2c3cc(NC(=O)NC4CCCCC4)ccc3O[C@H]2[C@H](CO)O1,i,i,i,nt,nt,nt,nt
C[C@H](CO)N1C[C@H](C)[C@H](CN(C)Cc2ccc(Cl)c(Cl)c2)Oc2ccc(NC(=O)Nc3cccc4ccccc34)cc2CC1=O,i,i,i,nt,nt,nt,nt
C[C@H](CO)N1C[C@H](C)[C@@H](CN(C)C(=O)Nc2ccccc2C(F)(F)F)OCc2cn(nn2)CCCC1=O,i,i,nt,nt,nt,nt,nt
Cc1cc(S(=O)(=O)Nc2c(C)nc3nc[nH]n3c2=O)ccc1F,nt,nt,i,nt,nt,nt,nt
CCCNC(=O)N1[C@@H](C#N)[C@H](c2ccc(C#Cc3ccc(F)cc3)cc2)[C@@H]1CO,i,103,nt,105,i,i,40
C[C@H](CO)N1C[C@H](C)[C@H](CN(C)C(=O)Nc2ccccc2)OCc2ccccc2-c2ccccc2C1=O,i,i,nt,nt,nt,nt,nt
C[C@H](CO)N1C[C@H](C)[C@@H](CN(C)S(=O)(=O)c2ccccc2F)Oc2cc(C#Cc3cccc(F)c3)ccc2S1(=O)=O,i,107,i,99,116,i,43
CS(=O)(=O)N(CC(=O)Nc1ccccc1Br)c1ccccc1F,nt,nt,i,nt,nt,nt,nt
COc1ccc(C)cc1S(=O)(=O)N(C)CC(=O)Nc1ccc(F)cc1,nt,nt,i,nt,nt,nt,nt
C[C@@H]1CN([C@@H](C)CO)C(=O)c2cc(C#CC3CCCCC3)cnc2O[C@@H]1CN(C)S(=O)(=O)c1ccccc1,i,111.0,i,108.3,i,i,94.1
CO[C@H]1CN(C)C(=O)c2ccc(NC(=O)c3ccc(F)cc3)cc2OC[C@@H](C)N(C(=O)CC2CC2)C[C@@H]1C,i,i,i,nt,nt,nt,nt
CCCC#Cc1cnc2c(c1)C(=O)N([C@H](C)CO)C[C@H](C)[C@@H](CN(C)S(=O)(=O)c1cn(C)cn1)O2,i,nt,i,nt,nt,nt,nt
